Compound activity from PubChem BioAssay.
The list is not random: actives were taken first. Their share in the collection is about 2.9%.
Hck-Nef inh = blocks Nef-activated human Hck kinase; hit rate 0.68% among 220,000; P08631; inhibition, % at 20 µM; Recombinant Hck-YEEI plus Nef, Z-Lyte FRET kinase assay;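 active means Hck-Nef kinase inhibition above about 50%, limit read from the data; inactive means inhibition below that limit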;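 further: 0% = DMSO with Hck plus Nef and 100% = Hck alone without Nef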
Runt-CBFb FRET = Runt domain-CBFb interaction inhibition; Q01196+Q13951; Cerulean-Runt/Venus-CBFb FRET ratio 530/480, 1 h; inhibition, % at 20 µM; hit rate 0.46% among 220,000; AID 1496;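 active means inhibition over about 50% at 20 µM in the single-dose screen, limit read from the data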;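 further: 0% = DMSO wells and 100% = excess unlabeled CBFb competitor control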
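test system = Cerulean-Runt domain fusion protein, energy donor | probe or stimulus = Venus-CBFb binding partner, 100 nM | incubation = two 1 h room-temperature incubations shielded from light | detection = fluorescence energy transfer, 422 nm excitation, 530/480 nm emission | measure = loss of energy transfer signal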
RBBP9 inh = blocks human serine hydrolase RBBP9 | O75884 | recombinant RBBP9, FP-Rh probe fluorescence polarization | inhibition, % at 7.94 µM | hit rate 0.2% among 220,000 | AID 1515;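 active means inhibition above the campaign mean of all tested compounds plus 3 SD, cut at about 14% in these data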;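 further: plate controls were DMSO wells with RBBP9 for no effect and wells lacking RBBP9 protein for full effect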
Target sequence (O75884 whole entry, looked up): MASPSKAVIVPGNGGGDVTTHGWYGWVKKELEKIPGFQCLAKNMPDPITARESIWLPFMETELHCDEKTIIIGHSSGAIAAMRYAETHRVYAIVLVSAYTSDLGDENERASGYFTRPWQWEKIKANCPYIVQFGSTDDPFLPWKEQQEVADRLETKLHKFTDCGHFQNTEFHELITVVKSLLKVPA
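Measured by: FP readout at 525/598 nm; material: recombinant human RBBP9; also added: Serine-hydrolase probe FP-Rh, 375 nM pre-mixing; medium: Tris buffer pH 8.0, NaCl, Pluronic; replication: one well per compound; doses: one concentration, 7.94 µM nominal, 0.794% DMSO; timing: preincubation 30 min plus labeling 45 min at 25 °C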
Runt-SMMHC FRET = inhibitors of human RUNX1 Runt domain binding to CBFb-SMMHC | hit rate 0.74% among 220,000 | inhibition, % at 20 µM | Cerulean-Runt/Venus-CBFb-SMMHC FRET ratio 530/480, 1 h | Q01196+Q13951;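 active means mean inhibition across duplicate retests at 20 µM reaching about 50%, limit read from the data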;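 further: 0% = DMSO wells and 100% = wells with excess untagged CBFb-SMMHC; inhibitors lower the FRET ratio by blocking Runt binding to CBFb-SMMHC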
RanGTP-Imp inh = inhibitors of RanGTP-importin-beta interaction, primary screen, biochemical, FRET, CFP-Ran, YFP-importin-beta, homogeneous | cell-free CFP-Ran/YFP-importin-beta FRET ratio | inhibition, % (concentration not given with the values) | hit rate 1.1% among 300,000 | AID 2216;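 active means more than half of the replicate wells show a fall in the fluorescence ratio signal beyond about 16%, limit read from the data, passing the limit was not always enough; inconclusive means exactly half of the replicate wells pass the set limit; inactive means fewer than half of replicates pass the limit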;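 further: 0% = DMSO wells and 100% = Ran loaded with GDP instead of GTP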
PfM18AAP inh = blocks P. falciparum M18 aspartyl aminopeptidase | recombinant PfM18AAP, H-Glu-NHMec fluorogenic cleavage | inhibition, % at 7.35 µM | hit rate 1.2% among 290,000 | AID 1822;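 active means inhibition above the campaign mean inhibition over all tested compounds plus 3 SD, cut at about 28% in these data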;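 further: 0% = plate median of test compound wells and 100% = 2 mM ZnCl2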
YIC FRET counter = counter-screen YIC FRET for RanGTP-importin-beta inhibitors | shares compounds with RanGTP-Imp inh | Purified YIC probe, intramolecular FRET ratio YFP/CFP | IC50, µM | hit rate 40% among 1,000 | AID 435026;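 active means fitted half-maximal inhibitory concentration no more than tenfold above the top dose tested; inconclusive means flat fit with 30 to 70% activity, or poor fit; inactive means half-maximal concentration beyond tenfold above the top dose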
Starred values were filed as active, the others as inactive; u = inconclusive; x = not tested or not shown.

SMILES	Hck-Nef inh	Runt-CBFb FRET	RBBP9 inh	Runt-SMMHC FRET	RanGTP-Imp inh	PfM18AAP inh	YIC FRET counter
O=C(c1cccc(S(=O)(=O)NCc2ccccc2)c1)N1CCCC(C(F)(F)F)C1 (stereo unspecified)	x	x	x	x	2.7	x	x
CSc1ccc(CNC(=O)C2CCC(=O)N(Cc3cccc(F)c3)C2)cc1 (stereo unspecified)	x	x	x	x	-0.3	-0.5	x
Cc1ccc(NC(=O)Cn2nc(C(F)(F)F)c3c2CCC3)cc1	1.8	-0.4	-12.2	2.9	22.3*	2.1	>50
Cc1cc2[nH]c(=O)c(=O)[nH]c2cc1S(=O)(=O)NCc1ccc(Cl)cc1	x	x	x	x	1.4	-1.6	x
COc1ccccc1C(=O)Nc1ccccc1N1CCN(C(=O)c2ccc(Cl)cc2)CC1	x	x	x	x	6.8	-1.0	x
Cc1ccc(-c2nnn(CC(=O)N(CC(=O)NC(C)C)c3cnc4ccccc4c3)n2)o1	11.5	1.8	-4.7	5.7	1.2	11.0	x
CN1CCN(C(=O)c2cc3c(ccc4ccccc43)oc2=O)CC1	11.8	12.4	-3.3	41.5	4.5	4.7	x
COc1cc(C(=O)N2CCCN(c3nc4cc(C)ccc4cc3C#N)CC2)cc(OC)c1OC	x	4.5	x	44.0	52.4*	x	15.4*
O=C(Cc1csc(N2CCOCC2)n1)N/N=C/c1ccc(Cl)cc1Cl	3.1	-2.2	-2.6	-0.8	2.9	0.8	x
CC12OC1C1(O)CCCC1=CC2=O (stereo unspecified)	x	x	x	x	19.8*	-2.7	>50
CN(C)CCCN(C(=O)c1ccc(Br)s1)c1nc2cc3c(cc2s1)OCCO3	x	x	x	x	22.5*	x	>50
Cc1ccc(S(=O)(=O)N2CCC(C(N)=O)CC2)cc1[N+](=O)[O-]	x	x	x	x	0.1	-13.1	x
CC1C(=O)Nc2ccc(S(=O)(=O)NCCc3ccc(Cl)cc3)cc2NC1=O (stereo unspecified)	x	x	x	x	-1.3	1.2	x
CC(=O)N1c2ccc(S(=O)(=O)N3CCC(C(=O)Nc4cccc(Cl)c4)CC3)cc2CC1C (stereo unspecified)	x	x	x	x	25.0*	1.4	>50
Cc1c(/C=N\NC(=O)C2COc3ccccc3O2)c2ccccc2n1C (stereo unspecified)	2.7	-0.2	-5.0	-4.5	23.0*	1.2	>50
Cc1ccc2cc(C#N)c(N3CCCN(C(=O)C4CCCO4)CC3)nc2c1 (stereo unspecified)	12.3	4.3	3.7	2.5	17.6*	2.2	26.1*
CCOC(=O)C1CCCN(C2=NC(=O)/C(=C/c3ccc(OC)cc3OC)S2)C1 (stereo unspecified)	x	x	x	x	-1.5	28.2*	x
Cc1cccc(N2CCN(C(=O)C3COc4ccccc4O3)CC2)c1C (stereo unspecified)	0.7	1.0	-9.8	-3.5	25.7*	-3.4	>50
NNc1nc2sc3c(c2c(=O)n1C1CCCCC1)CCN(Cc1ccccc1)C3	0.2	74.4*	-2.6	54.4*	28.3*	6.1	0.918*
COc1ccc(C2c3c(ncn(Cc4ccco4)c3=N)Oc3ccc4ccccc4c32)cc1 (stereo unspecified)	3.5	0.9	-23.6	0.1	70.6*	7.7	>50
C/C=C(\C)C(=O)NCCN1C2=NC[C@@H](Cc3ccccc3)N2C[C@@H]1Cc1ccc(OC)cc1	x	x	x	x	1.0	x	x
OCC1(Cc2cccc(Cl)c2)CCCN(Cc2ccc3cc(F)ccc3n2)C1 (stereo unspecified)	-10.0	-1.4	-10.6	0.3	24.3*	2.0	>50
CN1CCN(c2ccc(S(=O)(=O)N3CCCCC3)cc2NC(=O)Cc2ccc(Cl)cc2)CC1	0.2	-3.5	2.4	-2.4	40.3*	-1.1	>50
O=c1oc2cc(O)ccc2c2ccccc12	-1.5	-3.1	-4.5	-32.0	-0.4	-2.4	x
CC(C)CCOc1ccc(C2(C)NC(=O)NC2=O)cc1 (stereo unspecified)	x	x	x	x	-3.3	-3.7	x
SMILES	Hck-Nef inh	Runt-CBFb FRET	RBBP9 inh	Runt-SMMHC FRET	RanGTP-Imp inh	PfM18AAP inh	YIC FRET counter
CCN(CC)CCN(C(=O)c1ccc(Br)s1)c1nc2cc3c(cc2s1)OCCO3	-25.0	0.4	-8.8	-2.8	3.9	-1.5	x
COc1ccccc1CNC(=O)Cn1ccsc1=N	x	x	x	x	20.1*	-18.1	>50
CCN(CC)Cc1c(O)ccc2c(C)c(CC(=O)OC)c(=O)oc12	73.2*	116.8*	-0.6	80.2*	31.6*	4.6	13.6*
Cc1cccc(NC(=O)CN2C(=O)N/C(=C/c3ccc(C)o3)C2=O)c1	-0.3	-8.1	-2.0	-24.8	0.0	4.1	x
O=C(NCC1CCCN1S(=O)(=O)c1cccs1)c1cccc(Cl)c1 (stereo unspecified)	x	x	x	x	2.6	x	x
CCCOc1ccc(C2C(C(=O)OC)=CN(CCOC)C=C2C(=O)OC)cc1	55.5*	88.0*	-15.0	x	25.5*	-10.4	16.7*
N#C/C(=C\c1c(F)cccc1Cl)S(=O)(=O)c1ccccn1	10.9	-0.9	-10.8	1.0	-0.8	3.4	x
CCN(CC)S(=O)(=O)c1ccc(OC)c(NC(=O)C2CC(=O)N(c3ccc(C)cc3)C2)c1 (stereo unspecified)	17.3	-2.8	-3.8	1.5	29.1*	-4.8	>50
CC(C)OCCCNC(=O)CCSc1ccc(Cl)cc1	-0.7	1.0	-0.7	-1.8	26.5*	-8.2	>50
Cc1cc(S(=O)(=O)N2CCCC(N(C)CCc3ccccn3)C2)c(C)cc1Cl (stereo unspecified)	x	x	x	x	2.9	6.4	x
Cc1ccnc(Sc2ccc([N+](=O)[O-])cc2[N+](=O)[O-])n1	1.9	-0.8	-3.4	-3.5	0.9	3.7	x
COc1ccccc1N1CCN(S(=O)(=O)c2c(C)[nH]c(C)c2C(=O)N2CCCC2)CC1	x	x	x	x	4.1	6.9	x
COc1ccccc1N=C(C)C1=C(O)CC(c2ccccc2)CC1=O (stereo unspecified)	-6.2	-1.9	0.9	-0.6	20.0*	-1.2	>50
CCOc1ccc(OCC)c(NC(=O)C2CCN(S(=O)(=O)c3ccc4c(c3)CC(C)N4C(C)=O)CC2)c1 (stereo unspecified)	x	x	x	x	6.9	6.0	x
CCCn1cnc2cc(NCc3ccc(Br)cc3)ccc21	x	x	x	x	19.4*	18.2	>50
